{
  "source": "ChEMBL document CHEMBL4145654",
  "about": "“Structure-Based Discovery of CF53 as a Potent and Orally Bioavailable Bromodomain and Extra-Terminal (BET) Bromodomain Inhibitor” (J Med Chem, 2018)",
  "key": {"Homo sapiens [1]": {"organism": "Homo sapiens", "experiment": "Selectivity index, ratio of Kd for human EP300 (A1040 to G1161 residues) to Kd for human BRDT bromodomain 2 (K250 to E382 residues)"}, "[2]": {"experiment": "Plasma concentration in SCID mouse xenografted with human MDA-MB-231 cells at 50 mg/kg administered via oral gavage measured after 1 hr", "format": "ADME, organism-based", "summary_of_the_method": "(§1)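 Limited PK in SCID mice bearing MDA-MB-231 tumors, 50 mg/kg given by oral gavage. Plasma and tumor tissue drug levels measured at two time points per compound. Values are the mean of two mice/tumors per time point.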"}, "[3]": {"target": "Bromodomain and WD repeat-containing protein 1 (Homo sapiens, UniProt Q9NSI6)", "sequence (Q9NSI6 whole entry, the tested form may be a part)": "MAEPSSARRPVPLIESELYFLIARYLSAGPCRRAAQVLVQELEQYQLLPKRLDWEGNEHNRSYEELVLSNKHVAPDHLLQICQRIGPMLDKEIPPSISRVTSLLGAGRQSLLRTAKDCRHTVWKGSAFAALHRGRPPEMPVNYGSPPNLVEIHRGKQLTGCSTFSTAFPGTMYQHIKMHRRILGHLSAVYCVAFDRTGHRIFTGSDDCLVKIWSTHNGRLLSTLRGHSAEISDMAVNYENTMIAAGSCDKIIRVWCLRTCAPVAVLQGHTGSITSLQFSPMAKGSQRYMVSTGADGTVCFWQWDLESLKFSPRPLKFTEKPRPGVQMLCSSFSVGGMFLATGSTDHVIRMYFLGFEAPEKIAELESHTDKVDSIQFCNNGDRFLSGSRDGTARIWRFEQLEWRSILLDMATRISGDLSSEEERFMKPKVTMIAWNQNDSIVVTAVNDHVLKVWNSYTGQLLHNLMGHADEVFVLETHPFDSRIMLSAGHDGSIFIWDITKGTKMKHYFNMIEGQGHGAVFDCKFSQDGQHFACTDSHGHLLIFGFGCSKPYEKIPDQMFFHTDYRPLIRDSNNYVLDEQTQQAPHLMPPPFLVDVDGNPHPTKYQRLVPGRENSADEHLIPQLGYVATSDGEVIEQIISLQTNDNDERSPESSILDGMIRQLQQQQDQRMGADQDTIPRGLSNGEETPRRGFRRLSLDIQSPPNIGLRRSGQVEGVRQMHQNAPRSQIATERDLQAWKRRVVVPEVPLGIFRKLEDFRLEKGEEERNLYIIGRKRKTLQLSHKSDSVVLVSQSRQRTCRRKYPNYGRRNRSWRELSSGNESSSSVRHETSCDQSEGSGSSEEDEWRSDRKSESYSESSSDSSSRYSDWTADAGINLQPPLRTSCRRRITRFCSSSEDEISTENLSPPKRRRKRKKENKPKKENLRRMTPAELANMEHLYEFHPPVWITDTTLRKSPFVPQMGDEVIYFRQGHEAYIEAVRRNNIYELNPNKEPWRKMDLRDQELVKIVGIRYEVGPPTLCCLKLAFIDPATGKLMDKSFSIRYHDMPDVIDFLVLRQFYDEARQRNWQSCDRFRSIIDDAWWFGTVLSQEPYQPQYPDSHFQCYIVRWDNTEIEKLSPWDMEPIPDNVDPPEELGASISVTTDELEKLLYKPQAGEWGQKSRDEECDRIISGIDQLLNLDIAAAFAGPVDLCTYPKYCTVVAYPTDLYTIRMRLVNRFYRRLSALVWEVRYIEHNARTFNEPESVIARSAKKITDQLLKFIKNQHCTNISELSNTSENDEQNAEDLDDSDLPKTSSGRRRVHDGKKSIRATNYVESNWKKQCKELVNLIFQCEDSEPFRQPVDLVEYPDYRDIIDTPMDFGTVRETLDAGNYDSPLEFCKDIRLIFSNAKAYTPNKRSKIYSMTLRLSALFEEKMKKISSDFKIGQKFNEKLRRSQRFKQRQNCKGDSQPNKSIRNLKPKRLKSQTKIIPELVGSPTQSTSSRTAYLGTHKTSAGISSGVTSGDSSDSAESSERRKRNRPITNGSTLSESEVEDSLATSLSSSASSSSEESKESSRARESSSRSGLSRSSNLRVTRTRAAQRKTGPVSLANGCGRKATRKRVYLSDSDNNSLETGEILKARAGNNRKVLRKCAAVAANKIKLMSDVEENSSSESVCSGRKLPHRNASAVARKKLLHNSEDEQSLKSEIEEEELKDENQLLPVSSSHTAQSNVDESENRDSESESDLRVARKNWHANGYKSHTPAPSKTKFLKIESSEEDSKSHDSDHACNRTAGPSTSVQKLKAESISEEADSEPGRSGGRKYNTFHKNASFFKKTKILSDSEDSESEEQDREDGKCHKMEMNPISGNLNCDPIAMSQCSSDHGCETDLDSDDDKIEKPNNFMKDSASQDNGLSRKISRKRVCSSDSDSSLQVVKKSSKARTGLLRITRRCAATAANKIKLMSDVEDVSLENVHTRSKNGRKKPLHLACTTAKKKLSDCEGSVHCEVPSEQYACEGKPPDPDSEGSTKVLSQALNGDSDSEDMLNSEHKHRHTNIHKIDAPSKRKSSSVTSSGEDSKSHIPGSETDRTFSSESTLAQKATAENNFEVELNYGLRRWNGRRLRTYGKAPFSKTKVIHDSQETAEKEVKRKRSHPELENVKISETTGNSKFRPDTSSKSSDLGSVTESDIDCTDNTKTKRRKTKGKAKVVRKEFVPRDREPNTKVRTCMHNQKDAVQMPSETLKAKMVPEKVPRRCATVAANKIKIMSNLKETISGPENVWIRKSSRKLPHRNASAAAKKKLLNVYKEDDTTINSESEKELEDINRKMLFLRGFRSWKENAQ", "experiment": "Binding affinity to human WDR9 bromodomain 2 (A1310 to E1430 residues) expressed in bacterial expression system by BROMOscan assay"}, "[4]": {"target": "Serine/threonine-protein kinase PLK4 (Homo sapiens, UniProt O00444)", "sequence (O00444 whole entry)": "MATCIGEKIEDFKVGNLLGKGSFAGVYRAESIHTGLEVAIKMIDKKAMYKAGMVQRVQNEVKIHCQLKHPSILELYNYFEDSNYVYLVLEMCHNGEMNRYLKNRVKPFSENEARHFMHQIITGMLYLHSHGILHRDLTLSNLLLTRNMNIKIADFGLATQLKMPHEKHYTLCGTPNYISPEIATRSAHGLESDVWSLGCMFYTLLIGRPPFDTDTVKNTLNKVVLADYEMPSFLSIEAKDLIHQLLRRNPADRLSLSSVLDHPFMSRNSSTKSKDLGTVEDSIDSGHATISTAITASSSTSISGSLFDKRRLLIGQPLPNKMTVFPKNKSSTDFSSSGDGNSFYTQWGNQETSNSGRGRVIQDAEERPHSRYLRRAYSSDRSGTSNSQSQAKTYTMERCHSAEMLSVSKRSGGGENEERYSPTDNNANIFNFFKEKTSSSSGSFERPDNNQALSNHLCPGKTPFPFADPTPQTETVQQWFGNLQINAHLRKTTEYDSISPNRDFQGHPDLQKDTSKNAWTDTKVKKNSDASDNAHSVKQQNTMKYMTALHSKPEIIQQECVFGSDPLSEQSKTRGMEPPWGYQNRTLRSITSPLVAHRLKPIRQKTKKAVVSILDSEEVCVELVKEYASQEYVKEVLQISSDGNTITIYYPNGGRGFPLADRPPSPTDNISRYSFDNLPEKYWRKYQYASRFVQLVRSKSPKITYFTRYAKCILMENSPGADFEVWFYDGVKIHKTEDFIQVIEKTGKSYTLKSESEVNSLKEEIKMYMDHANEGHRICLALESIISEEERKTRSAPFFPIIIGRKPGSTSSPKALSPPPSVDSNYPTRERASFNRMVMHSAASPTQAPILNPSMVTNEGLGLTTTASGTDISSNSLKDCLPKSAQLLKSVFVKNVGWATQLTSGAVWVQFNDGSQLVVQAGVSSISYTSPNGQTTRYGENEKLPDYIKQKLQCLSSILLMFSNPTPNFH", "experiment": "Inhibition of human PLK4 using casein as substrate in presence of [gamma-33P]-ATP"}, "Homo sapiens [5]": {"organism": "Homo sapiens", "experiment": "Selectivity index, ratio of Kd for human EP300 (A1040 to G1161 residues) to Kd for human BRD2 bromodomain 1 (K71 to N194 residues)"}, "[6]": {"target": "Bromodomain-containing protein 8 (Homo sapiens, UniProt Q9H0E9)", "experiment": "Inhibition of BRD8 bromodomain 1 (unknown origin) by BROMOScan assay"}, "[7]": {"target": "Transcription initiation factor TFIID subunit 1-like (Homo sapiens, UniProt Q8IZX4)", "sequence (Q8IZX4 whole entry, the tested form may be a part)": "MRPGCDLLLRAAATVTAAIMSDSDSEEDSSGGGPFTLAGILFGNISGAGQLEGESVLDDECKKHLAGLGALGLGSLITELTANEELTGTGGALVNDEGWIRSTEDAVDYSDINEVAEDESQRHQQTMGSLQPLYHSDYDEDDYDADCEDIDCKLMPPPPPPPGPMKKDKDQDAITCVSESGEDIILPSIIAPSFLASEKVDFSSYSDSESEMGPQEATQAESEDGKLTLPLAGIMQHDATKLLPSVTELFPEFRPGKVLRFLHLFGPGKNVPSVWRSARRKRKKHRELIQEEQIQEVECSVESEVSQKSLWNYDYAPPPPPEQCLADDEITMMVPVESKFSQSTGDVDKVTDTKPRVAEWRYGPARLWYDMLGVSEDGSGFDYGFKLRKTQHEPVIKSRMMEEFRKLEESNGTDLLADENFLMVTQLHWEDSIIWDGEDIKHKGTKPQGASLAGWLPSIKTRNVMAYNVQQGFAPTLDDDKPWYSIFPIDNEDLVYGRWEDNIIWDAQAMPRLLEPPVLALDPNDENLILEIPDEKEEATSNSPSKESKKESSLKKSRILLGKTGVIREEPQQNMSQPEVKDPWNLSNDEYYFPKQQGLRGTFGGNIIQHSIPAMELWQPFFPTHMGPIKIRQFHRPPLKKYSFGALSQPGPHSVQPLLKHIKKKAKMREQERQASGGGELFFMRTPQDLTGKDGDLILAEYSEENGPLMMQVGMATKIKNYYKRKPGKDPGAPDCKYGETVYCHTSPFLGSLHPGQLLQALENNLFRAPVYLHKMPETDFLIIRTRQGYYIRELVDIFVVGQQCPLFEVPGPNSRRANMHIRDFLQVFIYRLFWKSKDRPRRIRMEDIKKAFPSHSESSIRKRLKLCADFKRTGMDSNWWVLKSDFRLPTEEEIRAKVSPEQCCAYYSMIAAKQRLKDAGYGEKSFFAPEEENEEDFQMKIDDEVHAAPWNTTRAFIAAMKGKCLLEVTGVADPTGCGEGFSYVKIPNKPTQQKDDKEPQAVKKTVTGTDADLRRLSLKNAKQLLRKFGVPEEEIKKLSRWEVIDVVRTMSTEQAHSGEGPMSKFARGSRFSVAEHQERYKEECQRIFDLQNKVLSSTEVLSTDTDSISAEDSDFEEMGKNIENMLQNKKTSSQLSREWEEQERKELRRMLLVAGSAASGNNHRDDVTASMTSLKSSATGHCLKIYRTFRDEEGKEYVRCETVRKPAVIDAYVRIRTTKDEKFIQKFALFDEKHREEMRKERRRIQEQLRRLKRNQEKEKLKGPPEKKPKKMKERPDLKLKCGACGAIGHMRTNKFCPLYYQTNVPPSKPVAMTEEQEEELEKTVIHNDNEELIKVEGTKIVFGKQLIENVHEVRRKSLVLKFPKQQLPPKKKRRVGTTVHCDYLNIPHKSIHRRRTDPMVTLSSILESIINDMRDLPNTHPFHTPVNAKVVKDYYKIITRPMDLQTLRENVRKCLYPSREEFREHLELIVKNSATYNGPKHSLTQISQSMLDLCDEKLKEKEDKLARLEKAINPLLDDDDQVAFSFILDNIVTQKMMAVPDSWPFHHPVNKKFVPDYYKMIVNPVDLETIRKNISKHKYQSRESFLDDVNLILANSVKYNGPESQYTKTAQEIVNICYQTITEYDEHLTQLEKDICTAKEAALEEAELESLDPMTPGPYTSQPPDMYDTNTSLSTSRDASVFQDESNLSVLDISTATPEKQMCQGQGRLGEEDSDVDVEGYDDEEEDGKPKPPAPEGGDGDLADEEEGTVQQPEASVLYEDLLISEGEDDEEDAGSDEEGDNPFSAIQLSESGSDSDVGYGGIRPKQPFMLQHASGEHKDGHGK", "experiment": "Binding affinity to human TAF1L bromodomain 2 (Q1523 to D1654 residues) expressed in bacterial expression system by BROMOScan assay"}, "[8]": {"target": "SWI/SNF-related matrix-associated actin-dependent regulator of chromatin subfamily A member 2 (Homo sapiens, UniProt P51531)", "experiment": "Binding affinity to human SMARCA2 (S1377 to Q1486 residues) expressed in bacterial expression system by BROMOScan assay"}, "Homo sapiens [9]": {"organism": "Homo sapiens", "experiment": "Selectivity index, ratio of Kd for human CECR2 (P423 to D543 residues) to Kd for human BRD4 bromodomain 2 (K333 to E460 residues)"}, "Homo sapiens [10]": {"organism": "Homo sapiens", "experiment": "Selectivity index, ratio of Kd for human EP300 (A1040 to G1161 residues) to Kd for human BRD4 bromodomain 1 (N44 to E168 residues)"}, "Homo sapiens [11]": {"organism": "Homo sapiens", "experiment": "Selectivity index, ratio of Kd for human EP300 (A1040 to G1161 residues) to Kd for human BRD4 bromodomain 2 (K333 to E460 residues)"}, "MDA-MB-231": {"system": "MDA-MB-231", "experiment": "Growth inhibition of human MDA-MB-231 cells after 4 days by WST-8 assay", "format": "functional, cell-based", "details": "MDA-MB-231, 96 h", "summary_of_the_method": "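Cells used within 3 months of thaw. Breast cancer cells seeded at 3000 cells/well, then serially diluted compound added, cultured 4 days. Growth read by WST-8 (10% v/v final, 1−3 h, 450 nm). Readings normalized to DMSO-treated cells. IC50 by nonlinear regression.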"}, "[12]": {"target": "E3 ubiquitin-protein ligase TRIM33 (Homo sapiens, UniProt Q9UPN9)", "experiment": "Binding affinity to human TRIM33-phd-bromo (D882 to A1087 residues) expressed in bacterial expression system by BROMOscan assay"}, "Homo sapiens [13]": {"organism": "Homo sapiens", "experiment": "Selectivity index, ratio of Kd for human CECR2 (P423 to D543 residues) to Kd for human BRDT bromodomain 2 (K250 to E382 residues)"}, "RS4-11": {"system": "RS4-11", "experiment": "Antitumor activity against human RS4:11 cells xenografted in SCID mouse assessed as tumor growth inhibition at 25 mg/kg administered via oral gavage measured on day 35", "format": "functional", "details": "RS4-11, po, 840 h, read-out: TGI", "summary_of_the_method": "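SCID mice were implanted subcutaneously on the dorsal side with 5 × 10⁶ MDA-MB-231 or RS4;11 cells in 50% Matrigel, one tumor per mouse. At ca. 100 mm3, mice were randomized to treatment or vehicle groups and dosed by oral gavage. Tumor volume = L × W²/2. Body weight change tracked. p values by two-tailed unpaired t-test.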"}, "Homo sapiens [14]": {"organism": "Homo sapiens", "experiment": "Selectivity index, ratio of Kd for human CECR2 (P423 to D543 residues) to Kd for human BRDT bromodomain 1 (N21 to E137 residues)"}, "[15]": {"experiment": "Drug uptake in tumor of SCID mouse xenografted with human MDA-MB-231 cells at 50 mg/kg administered via oral gavage measured after 1 hr", "format": "ADME, organism-based, Neoplasm", "details": "read-out: Drug uptake", "summary_of_the_method": "as §1"}, "[16]": {"experiment": "Drug uptake in tumor of SCID mouse xenografted with human MDA-MB-231 cells at 50 mg/kg administered via oral gavage measured after 6 hrs", "format": "ADME, organism-based, Neoplasm", "details": "read-out: Drug uptake", "summary_of_the_method": "as §1"}, "[17]": {"experiment": "Half life in Balb/c mouse at 25 mg/kg, po by LC-MS/MS analysis", "format": "ADME, organism-based", "details": "in vivo", "summary_of_the_method": "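Balb/c mice dosed iv at 5.0 mg/kg or po at 25 mg/kg, compound in vehicle of 20% (v/v) PCP and 70% (v/v) PBS. Serial blood samples taken at 0, 5, 15, 30 min and 1, 2, 4, 6, 8, 24 h. Plasma obtained by centrifugation and stored at −80 °C. Analysis by LC-MS/MS, positive-ion MRM. Parameters from noncompartmental analysis.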"}, "Homo sapiens [18]": {"organism": "Homo sapiens", "experiment": "Selectivity index, ratio of Kd for human CREBBP (R1081 to G1197 residues) to Kd for human BRDT bromodomain 2 (K250 to E382 residues)"}, "Homo sapiens [19]": {"organism": "Homo sapiens", "experiment": "Selectivity index, ratio of Kd for human CECR2 (P423 to D543 residues) to Kd for human BRD2 bromodomain 1 (K71 to N194 residues)"}, "Homo sapiens [20]": {"organism": "Homo sapiens", "experiment": "Selectivity index, ratio of Kd for human CREBBP (R1081 to G1197 residues) to Kd for human BRD4 bromodomain 1 (N44 to E168 residues)"}, "Homo sapiens [21]": {"organism": "Homo sapiens", "experiment": "Selectivity index, ratio of Kd for human EP300 (A1040 to G1161 residues) to Kd for human BRD3 bromodomain 2 (G306 to P416 residues)"}, "Homo sapiens [22]": {"organism": "Homo sapiens", "experiment": "Selectivity index, ratio of Kd for human EP300 (A1040 to G1161 residues) to Kd for human BRD3 bromodomain 1 (P24 to E144 residues)"}, "[23]": {"target": "Chromatin remodeling regulator CECR2 (Homo sapiens, UniProt Q9BXF3)", "experiment": "Binding affinity to human CECR2 (P423 to D543 residues) expressed in bacterial expression system by BROMOscan assay"}, "Mus musculus": {"system": "Mus musculus", "experiment": "Toxicity in SCID mouse xenografted with human RS4:11 cells assessed as change in body weight at 10 to 50 mg/kg administered via oral gavage measured 2 to 3 times per week during compound dosing and measured weekly post treatment", "format": "organism-based", "details": "in vivo", "summary_of_the_method": "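Xenografts raised by subcutaneous dorsal injection of 5 × 10⁶ cells in 50% Matrigel into SCID mice, one tumor per mouse. Mice randomized to treatment or vehicle groups at about 100 mm3 tumor volume. Compounds given by oral gavage at the indicated dose-schedules, with percentage body-weight change tracked alongside tumor volume (L × W²/2).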"}, "[24]": {"target": "Histone acetyltransferase KAT2A (Homo sapiens, UniProt Q92830)", "experiment": "Binding affinity to human GCN5L2 (E726 to K837 residues) expressed in bacterial expression system by BROMOScan assay"}},
  "data": [
    {"smiles": "COc1cc2c(cc1-c1c(C)noc1C)[nH]c1nc(C)nc(Nc3cc(C4CC4)nn3C)c12", "values": [
      {"measurement": "Selectivity Index", "setting": "Homo sapiens [1]", "value": "> 50"},
      {"measurement": "concentration at 1 h", "setting": "[2]", "value": 12.6, "unit": "µg/mL"},
      {"measurement": "Kd", "setting": "[3]", "value": "> 5", "unit": "µM"},
      {"measurement": "IC50", "setting": "[4]", "value": 3.9, "unit": "µM"},
      {"measurement": "Selectivity Index", "setting": "Homo sapiens [5]", "value": "> 50"},
      {"measurement": "Kd", "setting": "[6]", "value": "> 5", "unit": "µM"},
      {"measurement": "Kd", "setting": "[7]", "value": "> 5", "unit": "µM"},
      {"measurement": "Kd", "setting": "[8]", "value": "> 5", "unit": "µM"},
      {"measurement": "Selectivity Index", "setting": "Homo sapiens [9]", "value": "> 50"},
      {"measurement": "Selectivity Index", "setting": "Homo sapiens [10]", "value": "> 50"},
      {"measurement": "Selectivity Index", "setting": "Homo sapiens [11]", "value": "> 50"},
      {"measurement": "IC50", "setting": "MDA-MB-231", "value": 0.085, "unit": "µM"},
      {"measurement": "Kd", "setting": "[12]", "value": "> 5", "unit": "µM"},
      {"measurement": "Selectivity Index", "setting": "Homo sapiens [13]", "value": "> 50"},
      {"measurement": "inhibition in vivo at 25 mg/kg", "setting": "RS4-11", "value": 49.3, "unit": "%"},
      {"measurement": "Selectivity Index", "setting": "Homo sapiens [14]", "value": "> 50"},
      {"measurement": "concentration at 1 h", "setting": "[15]", "value": 7380, "unit": "ng/g"},
      {"measurement": "concentration at 6 h", "setting": "[16]", "value": 3670, "unit": "ng/g"},
      {"measurement": "half-life", "setting": "[17]", "value": 1, "unit": "h"},
      {"measurement": "Selectivity Index", "setting": "Homo sapiens [18]", "value": "> 20"},
      {"measurement": "Selectivity Index", "setting": "Homo sapiens [19]", "value": "> 50"},
      {"measurement": "Selectivity Index", "setting": "Homo sapiens [20]", "value": "> 20"},
      {"measurement": "Selectivity Index", "setting": "Homo sapiens [21]", "value": "> 50"},
      {"measurement": "Selectivity Index", "setting": "Homo sapiens [22]", "value": "> 50"},
      {"measurement": "Kd", "setting": "[23]", "value": 0.57, "unit": "µM"},
      {"measurement": "Activity", "setting": "Mus musculus", "value": "Non-Toxic"},
      {"measurement": "Kd", "setting": "[24]", "value": "> 5", "unit": "µM"}
    ]}
  ]
}
